Reference: ChEMBL document CHEMBL1147748, “Overlapping, nonidentical binding sites of different classes of nonpeptide antagonists for the human gonadotropin-releasing hormone receptor” (J Med Chem, 2006)

Key:
[1] = target: Gonadotropin-releasing hormone receptor (Homo sapiens, UniProt P30968, F272L); assay: Displacement of [125I]-His5, D-Tyr6]GnRH from mutant GnRHR, GnRHR F272L
In short: (§1)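 Human GnRH-R (wild type or site-directed point mutant) was transiently expressed in COS-7 cells by electroporation, with cells cultured 36-48 h before membranes were prepared. Membranes (5-20 µg per point) were incubated 2 h at room temperature with 0.3 nM tracer and varying competitor in HEPES pH 7.5, 150 mM NaCl, 0.1% BSA, then filtered and counted.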

[2] = target: Gonadotropin-releasing hormone receptor (Homo sapiens, UniProt P30968, Y284L); assay: Displacement of [125I]-His5, D-Tyr6]GnRH from mutant GnRHR, GnRHR Y284L
Chain of Gonadotropin-releasing hormone receptor (Homo sapiens, UniProt P30968, Y284L) (P30968 whole entry Y284L): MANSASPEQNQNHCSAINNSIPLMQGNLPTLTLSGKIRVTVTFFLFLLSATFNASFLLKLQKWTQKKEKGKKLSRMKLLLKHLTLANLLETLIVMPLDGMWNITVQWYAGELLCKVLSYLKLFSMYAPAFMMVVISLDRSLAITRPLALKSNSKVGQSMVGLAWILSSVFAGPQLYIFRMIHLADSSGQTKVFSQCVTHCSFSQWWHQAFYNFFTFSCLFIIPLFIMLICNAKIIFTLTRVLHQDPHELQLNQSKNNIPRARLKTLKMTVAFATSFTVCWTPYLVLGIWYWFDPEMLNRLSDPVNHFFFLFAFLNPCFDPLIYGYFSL

[3] = target: Gonadotropin-releasing hormone receptor (Homo sapiens, UniProt P30968, Y290Q); assay: Displacement of [125I]-His5, D-Tyr6]GnRH from mutant GnRHR, GnRHR Y290Q
[4] = target: Gonadotropin-releasing hormone receptor (Homo sapiens, UniProt P30968, E111K); assay: Displacement of [125I]-His5, D-Tyr6]GnRH from mutant GnRHR, GnRHR E111K; in short: as §1
[5] = target: Gonadotropin-releasing hormone receptor (Homo sapiens, UniProt P30968, Q189A); assay: Displacement of [125I]-His5, D-Tyr6]GnRH from mutant GnRHR, GnRHR Q189A; in short: as §1
[6] = target: Gonadotropin-releasing hormone receptor (Homo sapiens, UniProt P30968, S203K); assay: Displacement of [125I]-His5, D-Tyr6]GnRH from mutant GnRHR, GnRHR S203K
[7] = target: Gonadotropin-releasing hormone receptor (Homo sapiens, UniProt P30968, Y284F); assay: Displacement of [125I]-His5, D-Tyr6]GnRH from mutant GnRHR, GnRHR Y284F
Chain of Gonadotropin-releasing hormone receptor (Homo sapiens, UniProt P30968, Y284F) (P30968 whole entry Y284F): as the sequence (P30968 whole entry Y284L) above, with L284F counted along it

[8] = target: Gonadotropin-releasing hormone receptor (Homo sapiens, UniProt P30968, S203P); assay: Displacement of [125I]-His5, D-Tyr6]GnRH from mutant GnRHR, GnRHR S203P
Chain of Gonadotropin-releasing hormone receptor (Homo sapiens, UniProt P30968, S203P) (P30968 whole entry S203P): as the sequence (P30968 whole entry Y284L) above, with S203P, L284Y counted along it

[9] = target: Gonadotropin-releasing hormone receptor (Homo sapiens, UniProt P30968, M24I); assay: Displacement of [125I]-His5, D-Tyr6]GnRH from mutant GnRHR, GnRHR M24I; in short: as §1
Chain of Gonadotropin-releasing hormone receptor (Homo sapiens, UniProt P30968, M24I) (P30968 whole entry M24I): as the sequence (P30968 whole entry Y284L) above, with M24I, L284Y counted along it

[10] = target: Gonadotropin-releasing hormone receptor (Homo sapiens, UniProt P30968, K191E); assay: Displacement of [125I]-His5, D-Tyr6]GnRH from mutant GnRHR, GnRHR K191E; in short: as §1
[11] = target: Gonadotropin-releasing hormone receptor (Homo sapiens, UniProt P30968, L117A); assay: Displacement of [125I]-His5, D-Tyr6]GnRH from mutant GnRHR, GnRHR L117A; in short: as §1
Chain of Gonadotropin-releasing hormone receptor (Homo sapiens, UniProt P30968, L117A) (P30968 whole entry L117A): as the sequence (P30968 whole entry Y284L) above, with L117A, L284Y counted along it

[12] = target: Gonadotropin-releasing hormone receptor (Homo sapiens, UniProt P30968, W280F); assay: Displacement of [125I]-His5, D-Tyr6]GnRH from mutant GnRHR, GnRHR W280F
[13] = target: Gonadotropin-releasing hormone receptor (Homo sapiens, UniProt P30968, N27E); assay: Displacement of [125I]-His5, D-Tyr6]GnRH from mutant GnRHR, GnRHR N27E; in short: as §1
Chain of Gonadotropin-releasing hormone receptor (Homo sapiens, UniProt P30968, N27E) (P30968 whole entry N27E): as the sequence (P30968 whole entry Y284L) above, with N27E, L284Y counted along it

[14] = target: Gonadotropin-releasing hormone receptor (Homo sapiens, UniProt P30968, Y283F); assay: Displacement of [125I]-His5, D-Tyr6]GnRH from mutant GnRHR, GnRHR Y283F
[15] = target: Gonadotropin-releasing hormone receptor (Homo sapiens, UniProt P30968, L112A); assay: Displacement of [125I]-His5, D-Tyr6]GnRH from mutant GnRHR, GnRHR L112A; in short: as §1
Chain of Gonadotropin-releasing hormone receptor (Homo sapiens, UniProt P30968, L112A) (P30968 whole entry L112A): as the sequence (P30968 whole entry Y284L) above, with L112A, L284Y counted along it

[16] = target: Gonadotropin-releasing hormone receptor (Homo sapiens, UniProt P30968, T51A); assay: Displacement of [125I]-His5, D-Tyr6]GnRH from mutant GnRHR, GnRHR T51A
[17] = target: Gonadotropin-releasing hormone receptor (Homo sapiens, UniProt P30968, H182E); assay: Displacement of [125I]-His5, D-Tyr6]GnRH from mutant GnRHR, GnRHR H182E; in short: as §1
Chain of Gonadotropin-releasing hormone receptor (Homo sapiens, UniProt P30968, H182E) (P30968 whole entry H182E): as the sequence (P30968 whole entry Y284L) above, with H182E, L284Y counted along it

[18] = target: Gonadotropin-releasing hormone receptor (Homo sapiens, UniProt P30968, E295K); assay: Displacement of [125I]-His5, D-Tyr6]GnRH from mutant GnRHR, GnRHR E295K; in short: as §1
Chain of Gonadotropin-releasing hormone receptor (Homo sapiens, UniProt P30968, E295K) (P30968 whole entry E295K): as the sequence (P30968 whole entry Y284L) above, with L284Y, E295K counted along it

[19] = target: Gonadotropin-releasing hormone receptor (Homo sapiens, UniProt P30968, H306K); assay: Displacement of [125I]-His5, D-Tyr6]GnRH from mutant GnRHR, GnRHR H306K; in short: as §1
[20] = target: Gonadotropin-releasing hormone receptor (Homo sapiens, UniProt P30968, K115Q); assay: Displacement of [125I]-His5, D-Tyr6]GnRH from mutant GnRHR, GnRHR K115Q; in short: as §1
Chain of Gonadotropin-releasing hormone receptor (Homo sapiens, UniProt P30968, K115Q) (P30968 whole entry K115Q): as the sequence (P30968 whole entry Y284L) above, with K115Q, L284Y counted along it

[21] = target: Gonadotropin-releasing hormone receptor (Homo sapiens, UniProt P30968, T190K); assay: Displacement of [125I]-His5, D-Tyr6]GnRH from mutant GnRHR, GnRHR T190K
Chain of Gonadotropin-releasing hormone receptor (Homo sapiens, UniProt P30968, T190K) (P30968 whole entry T190K): as the sequence (P30968 whole entry Y284L) above, with T190K, L284Y counted along it

[22] = target: Gonadotropin-releasing hormone receptor (Homo sapiens, UniProt P30968, Q208D); assay: Displacement of [125I]-His5, D-Tyr6]GnRH from mutant GnRHR, GnRHR Q208D
[23] = target: Gonadotropin-releasing hormone receptor (Homo sapiens, UniProt P30968, S186K); assay: Displacement of [125I]-His5, D-Tyr6]GnRH from mutant GnRHR, GnRHR S186K
[24] = target: Gonadotropin-releasing hormone receptor (Homo sapiens, UniProt P30968, Q208E); assay: Displacement of [125I]-His5, D-Tyr6]GnRH from mutant GnRHR, GnRHR Q208E
[25] = target: Gonadotropin-releasing hormone receptor (Homo sapiens, UniProt P30968, Y290F); assay: Displacement of [125I]-His5, D-Tyr6]GnRH from mutant GnRHR, GnRHR Y290F
Chain of Gonadotropin-releasing hormone receptor (Homo sapiens, UniProt P30968, Y290F) (P30968 whole entry Y290F): as the sequence (P30968 whole entry Y284L) above, with L284Y, Y290F counted along it

[26] = target: Gonadotropin-releasing hormone receptor (Homo sapiens, UniProt P30968, L112K); assay: Displacement of [125I]-His5, D-Tyr6]GnRH from mutant GnRHR, GnRHR L112K; in short: as §1
[27] = target: Gonadotropin-releasing hormone receptor (Homo sapiens, UniProt P30968, N27A); assay: Displacement of [125I]-His5, D-Tyr6]GnRH from mutant GnRHR, GnRHR N27A; in short: as §1
Chain of Gonadotropin-releasing hormone receptor (Homo sapiens, UniProt P30968, N27A) (P30968 whole entry N27A): as the sequence (P30968 whole entry Y284L) above, with N27A, L284Y counted along it

[28] = target: Gonadotropin-releasing hormone receptor (Homo sapiens, UniProt P30968, Q189K); assay: Displacement of [125I]-His5, D-Tyr6]GnRH from mutant GnRHR, GnRHR Q189K; in short: as §1
[29] = target: Gonadotropin-releasing hormone receptor (Homo sapiens, UniProt P30968, D293K); assay: Displacement of [125I]-His5, D-Tyr6]GnRH from mutant GnRHR, GnRHR D293K; in short: as §1
[30] = target: Gonadotropin-releasing hormone receptor (Homo sapiens, UniProt P30968, D293N); assay: Displacement of [125I]-His5, D-Tyr6]GnRH from mutant GnRHR, GnRHR D293N; in short: as §1
Chain of Gonadotropin-releasing hormone receptor (Homo sapiens, UniProt P30968, D293N) (P30968 whole entry D293N): as the sequence (P30968 whole entry Y284L) above, with L284Y, D293N counted along it

An IC50 [1] of 16.9 nM, an IC50 [2] of 277 nM and an IC50 [3] of 229 nM were found for `COc1c(C)cc(-c2[nH]c3ccc(C(C)(C)C(=O)N(CC(C)C)CC(C)C)cc3c2[C@H](C)CNCCc2ccccc2)cc1C` in this work. The IC50 [4] was 13.6 nM, the IC50 [5] was 10 nM and the IC50 [6] was 14.6 nM. The IC50 [7] was 28.8 nM, the IC50 [8] was 41.4 nM and the IC50 [9] was 23.2 nM. It also gave an IC50 [10] of 11 nM, an IC50 [11] of 4.8 nM and an IC50 [12] of 139 nM. It also gave an IC50 [13] of 10.8 nM, an IC50 [14] of 108 nM and an IC50 [15] of 22.4 nM. The IC50 [16] was 15.8 nM, the IC50 [17] was 7.6 nM and the IC50 [18] was 9.6 nM. For the same compound, the IC50 [19] was 101 nM, the IC50 [20] was 27 nM and the IC50 [21] was 19.8 nM. The IC50 [22] was 16.2 nM, the IC50 [23] was 13.1 nM and the IC50 [24] was 6 nM. The IC50 [25] was 39.6 nM, the IC50 [26] was 24.2 nM and the IC50 [27] was 8.8 nM. It also gave an IC50 [28] of 15.8 nM, an IC50 [29] of 56.1 nM and an IC50 [30] of 32.6 nM.

An IC50 [1] of 4.4 nM, an IC50 [2] of 186 nM and an IC50 [3] of 192 nM were found for `CC(C)C[C@H](NC(=O)[C@@H](Cc1ccc(O)cc1)NC(=O)[C@H](Cc1c[nH]cn1)NC(=O)[C@H](CO)NC(=O)[C@H](Cc1c[nH]c2ccccc12)NC(=O)[C@H](Cc1c[nH]cn1)NC(=O)[C@@H]1CCC(=O)N1)C(=O)N[C@@H](CCCN=C(N)N)C(=O)N1CCC[C@H]1C(=O)NCC(N)=O` in this work. It also gave an IC50 [4] of 10.5 nM, an IC50 [5] of 2.4 nM and an IC50 [6] of 3.1 nM. It also gave an IC50 [7] of 2.8 nM, an IC50 [8] of 5.4 nM and an IC50 [9] of 2.2 nM. For the same compound, the IC50 [10] was 3.7 nM, the IC50 [11] was 4.1 nM and the IC50 [12] was 10.3 nM. It also gave an IC50 [13] of 3.8 nM, an IC50 [14] of 316 nM and an IC50 [15] of 2.5 nM. It also gave an IC50 [16] of 3.1 nM, an IC50 [17] of 3.6 nM and an IC50 [18] of 3.1 nM. The IC50 [19] was 66.2 nM, the IC50 [20] was 8.2 nM and the IC50 [21] was 3.7 nM. For the same compound, the IC50 [22] was 10.1 nM, the IC50 [23] was 4.1 nM and the IC50 [24] was 15 nM. For the same compound, the IC50 [25] was 48.8 nM, the IC50 [26] was 3.5 nM and the IC50 [27] was 5.8 nM. It also gave an IC50 [28] of 2.4 nM, an IC50 [29] of 4.8 nM and an IC50 [30] of 4.7 nM.
